# pIC50: −log10 of the molar value.
# Columns and labels:
# HL-60 = test: Cytotoxicity against human HL60 cells after 69 hrs by MTT assay; assay type: functional, cell-based; details: HL-60, 69 h
# Outline: (§1)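 Tumor lines from NCI, kept in RPMI 1640 with 10% FBS, 2 mM glutamine, penicillin/streptomycin, 37 °C, 5% CO2. Seeded at 0.7 × 10^5 cells/well (adherent) or 0.3 × 10^6 cells/well (suspension). Compounds at 0.078-5 µg/mL in DMSO (final below 0.1%), 69 h, then MTT 0.5 mg/mL for 3 h. Formazan dissolved in DMSO, A595. Triplicates; IC50 by nonlinear regression.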
# MDA-MB-435 = test: Cytotoxicity against human MDA-MB-435 cells after 69 hrs by MTT assay; assay type: functional, cell-based; details: MDA-MB-435, 69 h; outline: as §1
# SF-295 = test: Cytotoxicity against human SF295 cells after 69 hrs by MTT assay; assay type: functional, cell-based; details: SF-295, 69 h; outline: as §1
# HCT-8 = test: Cytotoxicity against human HCT8 cells after 69 hrs by MTT assay; assay type: functional, cell-based; details: HCT-8, 69 h; outline: as §1
# PBMC = test: Cytotoxicity against human PBMC after 72 hrs by alamar blue assay; assay type: cell-based
# Outline: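 PBMC isolated from heparinized blood of healthy nonsmoking donors by Ficoll-Hypaque gradient. Cells at 3 × 10^5 cells/mL in RPMI 1640 with 20% FBS, 37 °C, 5% CO2, phytohemagglutinin 3% added at the start. Compounds added after 24 h at 0.078-5 µg/mL in DMSO (final below 0.1%), exposure 72 h. Alamar Blue added for the last 24 h; absorbance read at 570 and 595 nm, expressed as % reduced versus control.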
# [1] = Hemolytic activity in mouse erythrocytes at 200 ug/ml after 1 hr by spectrophotometer; assay type: ADME, cell-based; details: erythrocyte
# Outline: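 Mouse erythrocytes as a 2% suspension in 0.85% NaCl with 10 mM CaCl2. Compounds tested at 0.78-200 µg/mL; 1% DMSO served as negative control and 0.2% Triton X-100 set 100% hemolysis. After 1 h at room temperature and centrifugation, released hemoglobin in the supernatant measured at 540 nm absorbance.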
structure (smiles),measurement,setting,value
C=C1C(=O)[C@@]23CC[C@H]4[C@@](C)(CCC[C@]4(C)C(=O)O)[C@@H]2CC[C@@H]1C3,pIC50,HL-60,5.70
same,pIC50,MDA-MB-435,5.38
same,pIC50,SF-295,5.43
same,pIC50,HCT-8,5.82
same,pIC50,PBMC,< 5.00
same,Activity,[1],Not Active
C=C1C(=O)O[C@@]23CC[C@H]4[C@@](C)(CCC[C@]4(C)C(=O)O)[C@@H]2CC[C@@H]1C3 (relative stereo),pIC50,HL-60,5.09
same,pIC50,MDA-MB-435,< 5.00
same,pIC50,SF-295,< 5.00
same,pIC50,HCT-8,5.28
same,pIC50,PBMC,< 5.00
same,Activity,[1],Not Active
C=C(C(=O)OC)C1C[C@H](OC(C)=O)C2=C(CC[C@@H]3[C@@](C)(C(=O)OC)C(=O)CC[C@@]23C)[C@@H]1OC(C)=O (relative stereo) [ABIETANE],pIC50,HL-60,< 5.00
same,pIC50,MDA-MB-435,< 5.00
same,pIC50,SF-295,< 5.00
same,pIC50,HCT-8,< 5.00
same,pIC50,PBMC,< 5.00
same,Activity,[1],Not Active
COc1cccc2c1C(=O)c1c(O)c3c(c(O)c1C2=O)C[C@@](O)(C(=O)CO)C[C@@H]3O[C@H]1C[C@H](N)[C@H](O)[C@H](C)O1 [DOXORUBICIN],pIC50,HL-60,7.30
same,pIC50,MDA-MB-435,5.78
same,pIC50,SF-295,6.43
same,pIC50,HCT-8,7.05
same,pIC50,PBMC,6.30
